Results on 34 compounds are retold here after ChEMBL document CHEMBL1124042, “Synthesis and potential antipsychotic activity of 1H-imidazo[1,2-c]pyrazolo[3,4-e]pyrimidines” (J Med Chem, 1988).

In assay [1] the test system is Mus musculus. In words: Inhibition of locomotor activity in mouse after intraperitoneal administration. Format: functional.
Assay [2] deals with Mus musculus. In words: Inhibition of induction of ataxia in mouse after intraperitoneal administration. The class given is functional. To be noted: ip.
For assay [3], the system named is Rattus norvegicus. In words: Inhibition of Sidman avoidance in rats after peroral administration. To be noted: po. Format: functional. A digest of the protocol:
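Continuous (Sidman) avoidance responding in rats with oral dosing. At least three doses per drug, four animals per dose. ED50 reported ± SEM.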

Assay [4] has as its system Rattus norvegicus. In words: Inhibition of shelf-jump avoidance in rats after peroral administration. The class given is functional. An outline of the steps:
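One-way shelf-jump conditioned avoidance responding in rats. ED50 determined from at least three doses (N = 9).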

Assay [5] addresses Beta-2 adrenergic receptor (Rattus norvegicus, UniProt P10608). In words: Displacement of [3H]DHA (Dihydroalprenolol) from beta-2 adrenergic receptor in rat brain. Format: tissue-based. A digest of the protocol: (§1)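 Rat brain radioligand displacement binding. IC50 values (μM) were derived by nonlinear regression from four or five concentrations of compound.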
On the technique in general: In a radioligand displacement assay an active substance lowers the binding of a labelled ligand.

Assay [6] in a line: Displacement of [3H]CHA (N6-Cyclohexyl adenosine) from rat brain adenosine A1 receptor.
The subject of assay [7] is Monkey. In words: Inhibition of Sidman avoidance in squirrel monkeys after the compound administered perorally. Conditions: in Saimiri, po. The class given is functional. An outline of the steps:
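Oral dosing in squirrel monkeys trained on continuous (Sidman) avoidance responding. ED50 reported ± SEM.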

Assay [8] concerns the target Beta-1 adrenergic receptor (Rattus norvegicus, UniProt P18090). In words: Displacement of [3H]DHA (Dihydroalprenolol) from beta-1 adrenergic receptor in rat brain. The class given is tissue-based. An outline of the steps: as §1
The target in assay [9] is T1, Adenosine receptor A1 (Rattus norvegicus, UniProt P25099).
T1 sequence (P25099 whole entry): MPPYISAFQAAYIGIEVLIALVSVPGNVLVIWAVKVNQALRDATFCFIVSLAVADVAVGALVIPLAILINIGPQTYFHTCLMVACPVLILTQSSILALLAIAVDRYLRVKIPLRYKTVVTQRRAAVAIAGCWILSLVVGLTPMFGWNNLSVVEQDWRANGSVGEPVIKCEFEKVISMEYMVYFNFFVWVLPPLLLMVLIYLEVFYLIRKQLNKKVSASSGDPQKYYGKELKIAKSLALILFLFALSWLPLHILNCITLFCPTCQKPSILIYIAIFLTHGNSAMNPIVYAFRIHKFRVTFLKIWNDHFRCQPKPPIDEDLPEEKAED
In words: Displacement of [3H]-CHA (N6-Cyclohexyl adenosine) from adenosine A1 receptor in rat brain. Format: tissue-based. An outline of the steps:
as §1

The target in assay [10] is Serotonin 1 (5-HT1) receptor (Rattus norvegicus, UniProt P28564+P30940+P19327+P28565). In words: Displacement of [3H]-5-HT from serotonin-1 neurotransmitter receptor in rat brain. The class given is tissue-based. An outline of the steps: as §1
The mark [11] stands for this setting: Mus musculus, ip, read-out: ED50.
Where [12] appears, read: Rattus norvegicus, po, read-out: ED50.

Sequence of Beta-1 adrenergic receptor (P18090 whole entry): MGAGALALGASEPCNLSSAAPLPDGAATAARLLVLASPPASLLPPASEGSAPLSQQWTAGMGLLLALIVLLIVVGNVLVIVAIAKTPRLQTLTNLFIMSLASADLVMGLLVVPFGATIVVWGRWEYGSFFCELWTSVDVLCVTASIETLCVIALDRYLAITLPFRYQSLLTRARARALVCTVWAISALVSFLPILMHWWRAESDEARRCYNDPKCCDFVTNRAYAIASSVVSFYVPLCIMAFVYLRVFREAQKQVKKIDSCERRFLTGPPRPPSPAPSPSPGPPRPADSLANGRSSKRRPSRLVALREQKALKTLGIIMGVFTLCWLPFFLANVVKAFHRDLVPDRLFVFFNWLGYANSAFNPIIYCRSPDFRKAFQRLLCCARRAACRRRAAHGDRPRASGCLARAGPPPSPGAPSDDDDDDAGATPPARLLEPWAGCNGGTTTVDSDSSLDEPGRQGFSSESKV
Sequence of Beta-2 adrenergic receptor (P10608 whole entry): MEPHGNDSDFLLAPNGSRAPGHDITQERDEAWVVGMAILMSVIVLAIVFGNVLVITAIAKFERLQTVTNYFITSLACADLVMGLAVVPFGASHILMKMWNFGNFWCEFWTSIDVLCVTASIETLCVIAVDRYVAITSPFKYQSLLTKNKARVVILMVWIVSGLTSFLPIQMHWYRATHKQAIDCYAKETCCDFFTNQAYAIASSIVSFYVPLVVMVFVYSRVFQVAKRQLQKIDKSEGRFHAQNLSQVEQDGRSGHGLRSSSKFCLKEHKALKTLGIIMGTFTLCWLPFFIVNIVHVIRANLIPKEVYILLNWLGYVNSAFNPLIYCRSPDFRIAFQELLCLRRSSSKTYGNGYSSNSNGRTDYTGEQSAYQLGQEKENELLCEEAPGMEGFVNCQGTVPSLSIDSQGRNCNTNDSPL

Usually ED50 stands for the dose that gives a 50% effect, or the effect in half of the subjects. As to `CCC1=Nc2c(C)nn(C)c2C2=NC(C)CN12` (configuration not stated), the ED50 in [1] (setting [11]) was 21.6 mg/kg; in assay [2], greater than 100 mg/kg; in assay [3], 15.7 mg/kg.
On the same counts, the results for `CCn1nc(C)c2c1C1=NC(C)CN1C(C)=N2` (configuration not stated) are 25.7 mg/kg, greater than 100 mg/kg and 14.8 mg/kg.
As to `CCc1nc2c(C)nn(C)c2c2nc(C)cn12`, the results for the ED50 in assay [1] (setting [11]), in assay [2] and in assay [3] were 36.8 mg/kg, greater than 100 mg/kg and 11.4 mg/kg, respectively.
On to `CCC1=Nc2c(C)nn(C)c2C2=NCCN12`, for which the ED50 in assay [1] (setting [11]) is 22.8 mg/kg; in assay [2], greater than 100 mg/kg; in assay [3], 24.4 mg/kg; in assay [4] (setting [12]), 17 mg/kg.
`CC1=Nc2c(C)nn(C)c2C2=NC(C)C(C)N12` (stereo in doubt; trans): the median effective dose (ED50) in assay [1] (setting [11]) is 69.1 mg/kg; in [2], greater than 100 mg/kg.
On the same counts, the results for `CCCn1nc(C)c2c1C1=NC(C)CN1C(C)=N2` (configuration not stated) are 37.7 mg/kg and greater than 100 mg/kg.
On to `CCc1nc2c(C)nn(C)c2c2nccn12`, for which the 50% effective dose (ED50) in assay [1] (setting [11]) is 34.2 mg/kg; in [2], greater than 100 mg/kg; in assay [4] (setting [12]), 15 mg/kg.
`O=C(CCCN1CCC(O)(c2ccc(Cl)cc2)CC1)c1ccc(F)cc1` [HALOPERIDOL]: the ED50 in [1] (setting [11]) is 0.27 mg/kg; in assay [2], greater than 3 mg/kg; in assay [3] it was 0.8 mg/kg; in [4] (setting [12]), 0.3 mg/kg.
In the case of `CCC1=Nc2c(C)nn(CC)c2C2=NC(C)CN12` (configuration not stated), the ED50 in assay [1] (setting [11]) is 27.2 mg/kg; in assay [2] it was greater than 100 mg/kg; in assay [3], 15.8 mg/kg.
Regarding `Cc1nn(C)c2c1N=C(c1ccccc1)N1CC(C)N=C21` (configuration not stated), the ED50 in [1] (setting [11]) was 62.5 mg/kg; in [2] it was greater than 100 mg/kg; in assay [4] (setting [12]), 65 mg/kg.
With `CCC1=Nc2c(C)nn(C)c2C2=NCC(C)N12` (configuration not stated), the ED50 in [1] (setting [11]) was 28.3 mg/kg; in assay [2], greater than 100 mg/kg.
For the compound `CCc1nc2c(C)nn(C)c2c2nc(C)c(Cl)n12`, the values for the ED50 in [1] (setting [11]), in assay [2] and in assay [4] (setting [12]) were greater than 100 mg/kg, greater than 100 mg/kg and 100 mg/kg, respectively.
On to `Cc1nn(C)c2c1N=C(Cc1ccccc1)N1CC(C)N=C21` (configuration not stated), for which the ED50 in assay [1] (setting [11]) was 21.9 mg/kg; in assay [2], greater than 100 mg/kg; in assay [4] (setting [12]), 62 mg/kg.
A word on the IC50: it is the point on the concentration scale where inhibition reaches its midpoint. Consider `CSc1ccc2c(c1)N(CCC1CCCCN1C)c1ccccc1S2` (configuration not stated) [THIORIDAZINE], for which the IC50 in [5] is greater than 10 µM; in assay [6], greater than 10 µM; in assay [8], greater than 10 µM; in assay [9], greater than 10 µM; in [10] it was 8.7 µM. Also, the ED50 in assay [1] (setting [11]) was 4.4 mg/kg; in [2], greater than 10 mg/kg; in [7], 3.9 mg/kg; in assay [4] (setting [12]) it was 5.8 mg/kg.
Regarding `Cc1cn2c(C)nc3c(C)nn(C)c3c2n1`, the ED50 in [1] (setting [11]) was 73 mg/kg; in assay [2] it was greater than 100 mg/kg; in assay [4] (setting [12]) it was less than 32 mg/kg.
On the same counts, the results for `CCn1nc(C)c2c1C1=NCC(c3ccccc3)N1C(C)=N2` (configuration not stated) are 75.5 mg/kg, greater than 100 mg/kg and greater than 100 mg/kg.
`CCC1=Nc2c(C)nn(C)c2C2=NC(CC)CN12` (configuration not stated): the ED50 was 21.7 mg/kg in assay [1] (setting [11]), greater than 100 mg/kg in assay [2] and 32 mg/kg in [4] (setting [12]).
`CC1=Nc2c(C)nn(C)c2C2=NC(C)C(C)N12` (stereo in doubt; cis): the ED50 in [1] worked out at 37.8 mg/kg; in [4] it was 26 mg/kg.
In the case of `CC1=Nc2c(C)nn(C)c2C2=NC(C)(C)CN12`, the ED50 in assay [1] (setting [11]) was 22.7 mg/kg; in assay [2], greater than 100 mg/kg; in [3], 53.7 mg/kg.
Consider `Cc1nn(C)c2c1nc(C)n1cc(Cc3ccccc3)nc21`, for which the results for the median effective dose (ED50) in assay [1] (setting [11]), in [2] and in assay [4] (setting [12]) were 83.3 mg/kg, greater than 100 mg/kg and 86 mg/kg, respectively.
On to `CCOC(=O)CC1=Nc2c(C)nn(C)c2C2=NC(C)CN12` (configuration not stated), for which the ED50 in assay [1] (setting [11]), in assay [2] and in assay [4] (setting [12]) was greater than 100 mg/kg throughout.
With `Cc1nn(C)c2c1N=CN1CC(C)N=C21` (configuration not stated), the results for the ED50 in [1] (setting [11]) and in assay [2] were 49.2 mg/kg and greater than 100 mg/kg, respectively.
On to `Cc1nn(C)c2c1N=C(C(C)C)N1CC(C)N=C21` (configuration not stated), for which the ED50 is greater than 100 mg/kg in assay [1] (setting [11]), greater than 100 mg/kg in [2] and 41 mg/kg in [4] (setting [12]).
`CC1=Nc2c(C)nn(C)c2C2=NC(C)CN12` (configuration not stated): the figures for the ED50 in [1] (setting [11]) and in assay [2] were 32.1 mg/kg and greater than 100 mg/kg, respectively.
Take `Cc1cn2c(CC(=O)O)nc3c(C)nn(C)c3c2n1`: the ED50 in [1] (setting [11]), in assay [2] and in [4] (setting [12]) was greater than 100 mg/kg each time.
In the case of `CC1=Nc2c(C)nn(C)c2C2=N[C@@H](C(C)C)CN12`, the ED50 is 57.3 mg/kg in [1] (setting [11]) and greater than 100 mg/kg in [2].
Take `CCn1nc(C)c2c1C1=NCCN1C(C)=N2`: the ED50 in assay [1] (setting [11]) is 22.7 mg/kg; in assay [2], greater than 100 mg/kg; in assay [3], 15.3 mg/kg.
Regarding `CCc1nc2c(C)nn(C)c2c2ncc(C)n12`, the figures for the ED50 in [1] (setting [11]), in assay [2] and in assay [4] (setting [12]) were 35.5 mg/kg, greater than 100 mg/kg and 11 mg/kg, respectively.
With `Cc1nn(C)c2c1N=CN1CCN=C21`, the values for the median effective dose (ED50) in assay [1] (setting [11]) and in assay [2] were 39.3 mg/kg and greater than 100 mg/kg, respectively.
`CC[C@H]1CN2C(C)=Nc3c(C)nn(C)c3C2=N1`: the ED50 in assay [1] (setting [11]) is 42.8 mg/kg; in [2], greater than 100 mg/kg; in [4] (setting [12]), 38 mg/kg.
Regarding `Cc1nn(C)c2c1N=C(C1CC1)N1CC(C)N=C21` (configuration not stated), the figures for the ED50 in [1] (setting [11]), in [2] and in assay [4] (setting [12]) were 46.1 mg/kg, greater than 100 mg/kg and 12 mg/kg, respectively.
On the same counts, the results for `Cc1nc2c3c(nc(C)n2c1C)c(C)nn3C` are 39.7 mg/kg, greater than 100 mg/kg and 10 mg/kg.
On the same counts, the results for `CCc1cn2c(CC)nc3c(C)nn(C)c3c2n1` are 20.6 mg/kg, greater than 30 mg/kg and 16 mg/kg.
With `CC[C@@H]1CN2C(C)=Nc3c(C)nn(C)c3C2=N1`, the ED50 is 61.1 mg/kg in [1] (setting [11]), greater than 100 mg/kg in assay [2] and 12 mg/kg in assay [4] (setting [12]).
